How the values were obtained:
[1] = Percent inhibition against DNA polymerase alpha when activated DNA was used as template at 10 uM concentration
In short: (§1)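 Commercial cellular DNA polymerase α (2.5 units/mL) was run in 100 mM Tris-HCl pH 8.0 with 3 mM MgCl2, 1 mM DTT, 40 μg BSA, 100 μM dATP/dCTP/dGTP, ~10 μM [3H]dTTP and 200 μg/mL activated DNA. Incubation was at 37 °C. Values are duplicate means, and inhibition under 5% was taken as not significant.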

Nucleic Acid [2] = experiment: Percent inhibition against DNA polymerase alpha when (dT)n-(rA)12-18 sequence was used as template at 10 uM concentration; type: nucleic-acid assay
In short: (§2)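 Cellular DNA polymerase α (2.5 units/mL) was run in Tris-HCl pH 8.0 buffer with MgCl2, DTT and BSA at 37 °C. Values are duplicate means, and inhibition under 5% was taken as not significant.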

Nucleic Acid [3] = experiment: Percent inhibition against DNA polymerase alpha when (dT)n-(rA)12-18 sequence was used as template at 50 uM concentration; type: nucleic-acid assay; in short: as §2
HSV-1 [4] = experiment: Percent inhibition of DNA polymerase activity in HSV-1 cell lines at a concentration of 10 uM; type: cell-based; details: at 10 µM
In short: (§3)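 HSV-1 DNA polymerase was isolated from Vero cells infected with HSV-1 strain C42. It was assayed with [3H]dTTP as labelled substrate and activated calf thymus DNA at 200 μg/mL. Values are averages of duplicate assays, and inhibition under 5% was taken as not significant.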

HSV-1 [5] = experiment: Percent inhibition of DNA polymerase activity in HSV-1 cell lines at a concentration of 50 uM; type: cell-based; details: at 50 µM; in short: as §3
Human alphaherpesvirus 1 [6] = experiment: Percent inhibition of cellular growth against HSV-1 cells at 10 uM concentration; type: functional; details: Human alphaherpesvirus 1, HSV-1
In short: (§4)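 Toxicity taken as the reduction in Vero cell proliferation over 48 h.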

Human alphaherpesvirus 1 [7] = experiment: Inhibitory effect against HSV-1 plaque formation at a concentration of 10 uM; type: functional
In short: (§5)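 HSV-1 strain C42 plaque formation in Vero cells, with compound added to parallel cultures. Values are averages of duplicate cell cultures.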

Human alphaherpesvirus 1 [8] = experiment: Inhibitory effect against HSV-1 plaque formation at a concentration of 50 uM; type: functional; in short: as §5
Human alphaherpesvirus 1 [9] = experiment: Percent reduction in HSV-1 yield at 10 uM concentration; type: functional
In short: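 HSV-1 strain C42 yield from Vero cells, measured by virus titration. Compounds were added to parallel cultures, and values are averages of duplicate cultures. Inhibition below 50% was not considered significant.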

[10] = tested on: unidentified influenza virus; type: functional; details: at 200 µM
[11] = Percent inhibition against DNA polymerase alpha when activated DNA was used as template at 50 uM concentration; in short: as §1
[12] = tested on: Avian myeloblastosis virus reverse transcriptase (Avian myeloblastosis virus); experiment: Percent inhibition against AMV reverse transcriptase when (dC)n-(dG)12-18 sequence was used as template at 50 uM concentration
[13] = tested on: Avian myeloblastosis virus reverse transcriptase (Avian myeloblastosis virus); experiment: Percent inhibition against AMV reverse transcriptase when (dT)n-(rA)12-18 sequence was used as template at 50 uM concentration
[14] = tested on: Avian myeloblastosis virus reverse transcriptase (Avian myeloblastosis virus); experiment: Percent inhibition against AMV reverse transcriptase when (rC)n-(dG)12-18 sequence was used as template at 50 uM concentration
Human alphaherpesvirus 1 [15] = experiment: (§6) Percent inhibition of cellular growth against HSV-1 cells at 200 uM concentration; type: functional; details: Human alphaherpesvirus 1, HSV-1; in short: as §4
Human alphaherpesvirus 1 [16] = experiment: Inhibitory effect against HSV-1 plaque formation at a concentration of 200 uM; type: functional; details: at 200 µM
[17] = tested on: unidentified influenza virus; experiment: Inhibitory effect against influenza virus plaque formation at a concentration of 100 uM; type: functional
In short: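 Plaque inhibition of influenza A strain Victoria in MDCK cells. Values are averages of duplicate cell cultures.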

Human alphaherpesvirus 1 [18] = experiment: Percent inhibition of cellular growth against Vero cells at 100 uM concentration; type: functional; details: Human alphaherpesvirus 1, HSV-1; in short: as §4
Human alphaherpesvirus 1 [19] = experiment: Inhibitory effect against HSV-1 plaque formation at a concentration of 100 uM; type: functional; in short: as §5
Human alphaherpesvirus 1 [20] = experiment: as §6; type: functional; details: Human alphaherpesvirus 1, HSV-1; remark: listed apart in the source
Human alphaherpesvirus 1 [21] = experiment: Percent inhibition of cellular growth against HSV-1 cells at a concentration of 200 uM; type: functional; details: Human alphaherpesvirus 1, HSV-1; in short: as §4
Human alphaherpesvirus 1 [22] = experiment: Inhibitory effect against HSV-1 plaque formation at a concentration of 1 uM; type: functional; in short: as §5
Human alphaherpesvirus 1 [23] = experiment: Inhibitory effect against HSV-1 plaque formation at a concentration of 5 uM; type: functional; in short: as §5

Compound | inhibition [1] | inhibition (Nucleic Acid [2]) | inhibition (Nucleic Acid [3]) | inhibition (HSV-1 [4]) | inhibition (HSV-1 [5]) | Reduction (Human alphaherpesvirus 1 [9]) | Reduction [10] | inhibition [11] | inhibition [12] | inhibition [13] | inhibition [14] | Reduction (Human alphaherpesvirus 1 [16]) | Reduction [17] | further results
Br.Cn1cc(NC(=O)c2cc(NC(=O)c3cc(NC=O)cn3C)c[nH]2)cc1C(=O)NCCC(=N)N | 29% | 55% | 80% | 55% | 88% | 92% | <50% | 41% | < 5% | 13% | < 5% | – | – | inhibition at 10 µM (Human alphaherpesvirus 1 [6]): 25%; Reduction (Human alphaherpesvirus 1 [7]): <50%; Reduction (Human alphaherpesvirus 1 [8]): 90%
Br.CN(C)C(=N)CCNC(=O)c1cc(NC(=O)c2cc(NC(=O)c3cc(NC=O)cn3C)cn2C)cn1C | 29% | 56% | 80% | 44% | 81% | – | – | 41% | < 5% | 15% | < 5% | <50% | 50% | inhibition at 200 µM (Human alphaherpesvirus 1 [15]): 0%
Br.CCn1cc(NC(=O)c2cc(NC(=O)c3cc(NC=O)cn3CC)cn2CC)cc1C(=O)NCCC(=N)N | 29% | 58% | 75% | 47% | 80% | – | <50% | 39% | < 5% | 9% | < 5% | <50% | – | –
Br.Cn1cc(NC(=O)c2cc(NC(=O)c3cc(NC(=O)c4cc(NC(=O)c5cc(NC=O)cn5C)cn4C)cn3C)cn2C)cc1C(=O)NCCC(=N)N | 17% | 20% | 56% | 56% | 91% | – | 65% | 50% | < 5% | 39% | < 5% | <50% | – | inhibition at 200 µM (Human alphaherpesvirus 1 [15]): 10%
Br.Cn1cc(NC(=O)c2cc(NC(=O)c3cc(NC=O)c[nH]3)cn2C)cc1C(=O)NCCC(=N)N | 31% | 58% | 82% | 54% | 89% | 98% | 75% | 45% | < 5% | 18% | < 5% | – | – | inhibition at 100 µM (Human alphaherpesvirus 1 [18]): 50%; inhibition at 10 µM (Human alphaherpesvirus 1 [6]): 30%; Reduction (Human alphaherpesvirus 1 [19]): >90%; Reduction (Human alphaherpesvirus 1 [7]): 60%; Reduction (Human alphaherpesvirus 1 [8]): 90%
Br.Cn1cc(NC(=O)c2cc(NC(=O)c3cc(NC=O)cn3C)cn2C)cc1C(=O)NCCC(=N)N | 31% | 58% | 82% | 49% | 83% | 27% | – | 40% | – | – | – | 55% | >50% | –
Br.CNC(=N)CCNC(=O)c1cc(NC(=O)c2cc(NC(=O)c3cc(NC=O)cn3C)cn2C)cn1C | 27% | 50% | 76% | 45% | 76% | – | – | 38% | < 5% | 12% | < 5% | <50% | <50% | –
Br.CCn1cc(NC(=O)c2cc(NC(=O)c3cc(NC=O)cn3C)cn2C)cc1C(=O)NCCC(=N)N | 26% | 40% | 73% | 52% | 83% | – | <50% | 35% | < 5% | 11% | < 5% | <50% | – | inhibition at 200 µM (Human alphaherpesvirus 1 [20]): 10%
Br.CCn1cc(NC(=O)c2cc(NC=O)cn2C)cc1C(=O)Nc1cc(C(=O)NCCC(=N)N)n(C)c1 | 23% | 31% | 64% | 48% | 83% | – | <50% | 34% | < 5% | 8% | < 5% | <50% | – | inhibition at 200 µM (Human alphaherpesvirus 1 [21]): 10%
Br.CCn1cc(NC=O)cc1C(=O)Nc1cc(C(=O)Nc2cc(C(=O)NCCC(=N)N)n(C)c2)n(C)c1 | 29% | 60% | 85% | 48% | 83% | – | <50% | 42% | < 5% | 11% | < 5% | 50% | – | inhibition at 200 µM (Human alphaherpesvirus 1 [15]): 50%
Br.Cn1cc(NC=O)cc1C(=O)Nc1cc(C(=O)Nc2c[nH]c(C(=O)NCCC(=N)N)c2)n(C)c1 | 27% | 45% | 75% | 57% | 83% | 99% | – | 37% | < 5% | 17% | < 5% | – | <50% | inhibition at 10 µM (Human alphaherpesvirus 1 [6]): 60%; Reduction (Human alphaherpesvirus 1 [7]): >90%; Reduction (Human alphaherpesvirus 1 [22]): <50%; Reduction (Human alphaherpesvirus 1 [23]): 85%
